The record followed here is ChEMBL document CHEMBL1126988, “Quinolone antibacterials containing the new 7-[3-(1-aminoethyl)-1- pyrrolidinyl] side chain: the effects of the 1-aminoethyl moiety and its stereochemical configurations on potency and in vivo efficacy” (J Med Chem, 1993).

One test concerns Enterococcus faecalis. As to the kind of experiment: Minimum inhibitory concentration was evaluated in vitro against Enterococcus faecalis MGH-2. The class given is functional. The essentials:
(§1)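 Standard microtitration broth assay against a panel of 10 Gram-positive and Gram-negative organisms. MIC read in µg/mL and averaged over multiple experiments.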

The subject of a further test is Pseudomonas aeruginosa. As to the kind of experiment: Minimum inhibitory concentration was evaluated in vitro against Pseudomonas aeruginosa UI-18. The class given is functional. In a few lines:
as §1

Test [1] relates to Streptococcus pyogenes. As to the kind of experiment: Minimum inhibitory concentration was evaluated in vitro against Streptococcus pyogenes C 203. The class given is functional. In a few lines:
as §1

Test [2] can be described thus: Clonogenic cytotoxicity against hamster V-79 cells. The class given is functional, Cricetulus griseus, V79. In a few lines:
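Chinese hamster V-79 cells grown overnight, then drug-treated for 3 h at 37 °C. Medium is replaced with fresh medium and cells are incubated 5 days to allow colony formation. IC50 (µg/mL) is the concentration inhibiting colony formation by 50% relative to control.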

Test [3] deals with Streptococcus pyogenes. The test is described as follows: Compounds were evaluated in vivo for antibacterial activity for mouse protection against Streptococcus pyogenes C 203 after oral administration. The class given is functional. Particulars: for ED50: Streptococcus pyogenes, C 203, po, read-out: PD50.
Another test is filed under the species Mus musculus. As to the kind of experiment: Compounds were evaluated for phototoxicity no-effect dose in mouse. The class given is functional. In a few lines: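 Depilated female CD-1 mice, five per dose plus controls. Animals are dosed orally and then exposed daily to UV-A (320–400 nm) for 3 h, for up to 4 days or until a definite positive response. Redness or erythema relative to controls, read 24 h after irradiation, counts as positive. Reported as the highest dose with no effect (mg/kg).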

The test system of another test is Enterobacter cloacae. The test is described as follows: Minimum inhibitory concentration in vitro against Enterobacter cloacae MA 2646. The class given is functional.
In another test the test system is Streptococcus pneumoniae. The test is described as follows: Minimum inhibitory concentration was evaluated in vitro against Streptococcus pneumoniae SV-1. The class given is functional. In a few lines:
as §1

For test [4], the system named is Escherichia coli. The test is described as follows: Antibacterial activity against Escherichia coli Vogel after subcutaneous administration in mouse. The class given is functional. Particulars: Escherichia coli, sc; read-out: PD50.
In the next test the test system is Klebsiella pneumoniae. The test is described as follows: Minimum inhibitory concentration was evaluated in vitro against Klebsiella pneumoniae MGH2. The class given is functional. The essentials:
as §1

The test system of test [5] is Staphylococcus aureus. As to the kind of experiment: Minimum inhibitory concentration was evaluated in vitro against Staphylococcus aureus H 228. The class given is functional. The essentials: as §1
For test [6], the system named is Staphylococcus aureus. The test is described as follows: Minimum inhibitory concentration was evaluated in vitro against Staphylococcus aureus UC 76. The class given is functional. In a few lines:
as §1

Another test relates to Providencia rettgeri. As to the kind of experiment: Minimum inhibitory concentration was evaluated in vitro against Providencia rettgeri M1771. The class given is functional. In a few lines: as §1
For test [7], the system named is Escherichia coli. The test is described as follows: Antibacterial activity against Escherichia coli Vogel after oral administration in mouse. Particulars: Escherichia coli, po; read-out: PD50. The class given is functional.
Test [8] deals with Streptococcus pyogenes. The test is described as follows: Antibacterial activity measured as mouse protection against Streptococcus pyogenes C 203 after subcutaneous administration. The class given is functional. Particulars: for ED50: Streptococcus pyogenes, C 203, sc, read-out: PD50.
The test system of test [9] is Escherichia coli. The test is described as follows: Antibacterial activity in vitro against Escherichia coli Vogel. The class given is functional. In a few lines: as §1
Setting [10] is: Enterococcus faecalis, read-out: MIC.
[11] abbreviates: Pseudomonas aeruginosa, read-out: MIC.
Setting [12] is: Streptococcus pyogenes, read-out: MIC.
Setting [13] is: Enterobacter cloacae, read-out: MIC.
The mark [14] stands for this setting: Streptococcus pneumoniae, read-out: MIC.
Setting [15] is: Klebsiella pneumoniae, read-out: MIC.
The mark [16] stands for this setting: Staphylococcus aureus, read-out: MIC.
The mark [17] stands for this setting: Providencia rettgeri, read-out: MIC.
[18] abbreviates: Escherichia coli, read-out: MIC.

As usually defined, the MIC is the lowest concentration found to suppress growth.

Structures are written as SMILES. ≈ marks a conversion by molar mass, not a printed value.

Regarding `CN[C@H](C)[C@H]1CCN(c2c(F)cc3c(=O)c(C(=O)O)cn(C4CC4)c3c2C(F)(F)F)C1` (mixture of isomers), the minimal inhibitory concentration (MIC) in the test on Enterococcus faecalis (setting [10]) was determined as 0.1 µg/mL; with Pseudomonas aeruginosa (setting [11]), 3.1 µg/mL; with Streptococcus pyogenes [1] (setting [12]) it was 0.013 µg/mL; with Enterobacter cloacae (setting [13]), 0.4 µg/mL; with Streptococcus pneumoniae (setting [14]) it was 0.013 µg/mL; in the test with Klebsiella pneumoniae (setting [15]), 0.8 µg/mL. Also, the MIC with Staphylococcus aureus [5] (setting [16]) worked out at 0.025 µg/mL; with Staphylococcus aureus [6] (setting [16]), 0.013 µg/mL; in the test with Providencia rettgeri (setting [17]), 0.8 µg/mL; in the test with Escherichia coli [9] (setting [18]) it was 0.4 µg/mL. This compound returned a Cytotoxicity in test [2] of 130 µg/mL. The ED50 in the test on Streptococcus pyogenes [3] was determined as 0.8 mg/kg; in the test with Escherichia coli [4], 2 mg/kg; in the test on Escherichia coli [7] it was 4 mg/kg; in the test on Streptococcus pyogenes [8] it was 0.3 mg/kg. The Dose in the test filed under Mus musculus is over 100 mg/kg.
Take `CNC(C)C1CCN(c2cc3c(c(N)c2F)c(=O)c(C(=O)O)cn3C2CC2)C1` (racemic): the MIC was 0.025 µg/mL (≈ 0.0644 µM) with Enterococcus faecalis (setting [10]); 1.6 µg/mL (≈ 4.12 µM) in the test with Pseudomonas aeruginosa (setting [11]); 0.025 µg/mL (≈ 0.0644 µM) in the test with Streptococcus pyogenes [1] (setting [12]); 0.1 µg/mL (≈ 0.257 µM) in the test on Enterobacter cloacae (setting [13]); 0.013 µg/mL (≈ 0.0335 µM) in the test with Streptococcus pneumoniae (setting [14]); 0.2 µg/mL (≈ 0.515 µM) in the test on Klebsiella pneumoniae (setting [15]). The MIC worked out at 0.05 µg/mL (≈ 0.129 µM) in the test on Staphylococcus aureus [5] (setting [16]), 0.006 µg/mL (≈ 0.0154 µM) in the test on Staphylococcus aureus [6] (setting [16]), 0.4 µg/mL (≈ 1.03 µM) in the test with Providencia rettgeri (setting [17]) and 0.1 µg/mL (≈ 0.257 µM) in the test with Escherichia coli [9] (setting [18]). In test [2], the Cytotoxicity is 290 µg/mL. The ED50 is 8 mg/kg in the test with Streptococcus pyogenes [3] and 1 mg/kg in the test with Streptococcus pyogenes [8]. The Dose in the test listed under Mus musculus was over 100 mg/kg.
Take `CCN[C@H](C)[C@@H]1CCN(c2c(F)c(N)c3c(=O)c(C(=O)O)cn(C4CC4)c3c2F)C1`: the minimal inhibitory concentration (MIC) in the test with Enterococcus faecalis (setting [10]) is 0.025 µg/mL (≈ 0.0595 µM); in the test on Pseudomonas aeruginosa (setting [11]), 1.6 µg/mL (≈ 3.81 µM); in the test with Streptococcus pyogenes [1] (setting [12]), 0.003 µg/mL (≈ 0.00714 µM); in the test with Enterobacter cloacae (setting [13]), 0.1 µg/mL (≈ 0.238 µM); with Streptococcus pneumoniae (setting [14]), 0.003 µg/mL (≈ 0.00714 µM); in the test with Klebsiella pneumoniae (setting [15]) it was 0.1 µg/mL (≈ 0.238 µM). Also, the minimum inhibitory concentration (MIC) in the test on Staphylococcus aureus [5] (setting [16]) is 0.006 µg/mL (≈ 0.0143 µM); in the test with Staphylococcus aureus [6] (setting [16]), 0.003 µg/mL (≈ 0.00714 µM); with Providencia rettgeri (setting [17]), 0.2 µg/mL (≈ 0.476 µM); in the test with Escherichia coli [9] (setting [18]), 0.05 µg/mL (≈ 0.119 µM). Moreover, the Cytotoxicity in [2] was determined as 15 µg/mL. Moreover, the ED50 came to 1 mg/kg with Streptococcus pyogenes [3] and 0.5 mg/kg with Streptococcus pyogenes [8].
Take `CNCC1CCN(c2c(F)c(N)c3c(=O)c(C(=O)O)cn(C4CC4)c3c2F)C1` (stereo not drawn): the minimal inhibitory concentration (MIC) amounted to 0.025 µg/mL (≈ 0.0637 µM) in the test on Enterococcus faecalis (setting [10]); 0.4 µg/mL (≈ 1.02 µM) in the test on Pseudomonas aeruginosa (setting [11]); 0.003 µg/mL (≈ 0.00765 µM) with Streptococcus pyogenes [1] (setting [12]); 0.05 µg/mL (≈ 0.127 µM) in the test with Enterobacter cloacae (setting [13]); 0.003 µg/mL (≈ 0.00765 µM) with Streptococcus pneumoniae (setting [14]); 0.05 µg/mL (≈ 0.127 µM) with Klebsiella pneumoniae (setting [15]). Moreover, the MIC in the test with Staphylococcus aureus [5] (setting [16]) came out at 0.013 µg/mL (≈ 0.0331 µM); with Staphylococcus aureus [6] (setting [16]), 0.006 µg/mL (≈ 0.0153 µM); in the test on Providencia rettgeri (setting [17]) it was 0.2 µg/mL (≈ 0.51 µM); in the test with Escherichia coli [9] (setting [18]), 0.025 µg/mL (≈ 0.0637 µM). For the same compound, the Cytotoxicity in [2] worked out at 7.8 µg/mL. This compound had a Dose in the test filed under Mus musculus of over 100 mg/kg. The ED50 stood at 1 mg/kg in the test with Escherichia coli [4] and 8 mg/kg with Escherichia coli [7].
Consider `CN[C@H](C)[C@@H]1CCN(c2c(F)c(N)c3c(=O)c(C(=O)O)cn(C4CC4)c3c2F)C1`, for which the minimum inhibitory concentration (MIC) in the test on Enterococcus faecalis (setting [10]) was determined as 0.013 µg/mL (≈ 0.032 µM); in the test on Pseudomonas aeruginosa (setting [11]), 0.8 µg/mL (≈ 1.97 µM); with Streptococcus pyogenes [1] (setting [12]) it was 0.006 µg/mL (≈ 0.0148 µM); with Enterobacter cloacae (setting [13]) it was 0.05 µg/mL (≈ 0.123 µM); in the test on Streptococcus pneumoniae (setting [14]), 0.006 µg/mL (≈ 0.0148 µM); in the test on Klebsiella pneumoniae (setting [15]) it was 0.1 µg/mL (≈ 0.246 µM). The minimal inhibitory concentration (MIC) with Staphylococcus aureus [5] (setting [16]) amounted to 0.006 µg/mL (≈ 0.0148 µM); with Staphylococcus aureus [6] (setting [16]), 0.003 µg/mL (≈ 0.00738 µM); in the test with Providencia rettgeri (setting [17]) it was 0.2 µg/mL (≈ 0.492 µM); in the test with Escherichia coli [9] (setting [18]), 0.05 µg/mL (≈ 0.123 µM). The compound further had a Cytotoxicity in [2] of 24 µg/mL. This compound returned a Dose in the test filed under Mus musculus of under 30 mg/kg.
For `CC(N)C1CCN(c2c(F)cc3c(=O)c(C(=O)O)cn(C4CC4)c3c2C(F)(F)F)C1` (racemic), the MIC in the test with Enterococcus faecalis was 0.025 µg/mL (≈ 0.0585 µM); with Pseudomonas aeruginosa, 1.6 µg/mL (≈ 3.74 µM); in the test with Streptococcus pyogenes [1], 0.006 µg/mL (≈ 0.014 µM); with Enterobacter cloacae, 0.2 µg/mL (≈ 0.468 µM); in the test on Streptococcus pneumoniae, 0.006 µg/mL (≈ 0.014 µM); in the test with Klebsiella pneumoniae, 0.2 µg/mL (≈ 0.468 µM). The minimum inhibitory concentration (MIC) worked out at 0.013 µg/mL (≈ 0.0304 µM) in the test with Staphylococcus aureus [5], 0.006 µg/mL (≈ 0.014 µM) in the test with Staphylococcus aureus [6], 0.4 µg/mL (≈ 0.936 µM) in the test on Providencia rettgeri and 0.2 µg/mL (≈ 0.468 µM) in the test on Escherichia coli [9]. The same compound yielded a Cytotoxicity in [2] of 19 µg/mL. In addition, the PD50 with Streptococcus pyogenes [3] was determined as 0.7 mg/kg; with Streptococcus pyogenes [8], 0.3 mg/kg. Moreover, in the test listed under Mus musculus, the Dose is over 100 mg/kg.
